In ChEMBL document CHEMBL3120144, “Design, synthesis and molecular modeling of aloe-emodin derivatives as potent xanthine oxidase inhibitors” (Eur J Med Chem, 2014):

How the values were obtained:
[1] = biological target: T1, Xanthine dehydrogenase/oxidase (Bos taurus, UniProt P80457); experiment: Inhibition of bovine xanthine oxidase using xanthine as substrate measured for 6 mins at 50 uM at 25 degC by spectrophotometry; details: cattle, 0.1 h
How it was run: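 Xanthine substrate, 25 °C, in 50 mM K₂HPO₄ buffer at pH 7.8. Xanthine was added as an 84.8 μg/mL solution in the same buffer; this is the added solution's concentration, not the final one. Test compounds were dissolved in DMSO and added at various concentrations.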

[2] = biological target: T1, Xanthine dehydrogenase/oxidase; experiment: Mixed-type inhibition of bovine xanthine oxidase using xanthine as substrate at 1.4 to 5.6 uM by Lineweaver-Burk plot; details: cattle
[3] = biological target: T1, Xanthine dehydrogenase/oxidase; experiment: Inhibition of bovine xanthine oxidase using xanthine as substrate measured for 6 mins at 25 degC by spectrophotometry

T1 sequence (P80457 whole entry): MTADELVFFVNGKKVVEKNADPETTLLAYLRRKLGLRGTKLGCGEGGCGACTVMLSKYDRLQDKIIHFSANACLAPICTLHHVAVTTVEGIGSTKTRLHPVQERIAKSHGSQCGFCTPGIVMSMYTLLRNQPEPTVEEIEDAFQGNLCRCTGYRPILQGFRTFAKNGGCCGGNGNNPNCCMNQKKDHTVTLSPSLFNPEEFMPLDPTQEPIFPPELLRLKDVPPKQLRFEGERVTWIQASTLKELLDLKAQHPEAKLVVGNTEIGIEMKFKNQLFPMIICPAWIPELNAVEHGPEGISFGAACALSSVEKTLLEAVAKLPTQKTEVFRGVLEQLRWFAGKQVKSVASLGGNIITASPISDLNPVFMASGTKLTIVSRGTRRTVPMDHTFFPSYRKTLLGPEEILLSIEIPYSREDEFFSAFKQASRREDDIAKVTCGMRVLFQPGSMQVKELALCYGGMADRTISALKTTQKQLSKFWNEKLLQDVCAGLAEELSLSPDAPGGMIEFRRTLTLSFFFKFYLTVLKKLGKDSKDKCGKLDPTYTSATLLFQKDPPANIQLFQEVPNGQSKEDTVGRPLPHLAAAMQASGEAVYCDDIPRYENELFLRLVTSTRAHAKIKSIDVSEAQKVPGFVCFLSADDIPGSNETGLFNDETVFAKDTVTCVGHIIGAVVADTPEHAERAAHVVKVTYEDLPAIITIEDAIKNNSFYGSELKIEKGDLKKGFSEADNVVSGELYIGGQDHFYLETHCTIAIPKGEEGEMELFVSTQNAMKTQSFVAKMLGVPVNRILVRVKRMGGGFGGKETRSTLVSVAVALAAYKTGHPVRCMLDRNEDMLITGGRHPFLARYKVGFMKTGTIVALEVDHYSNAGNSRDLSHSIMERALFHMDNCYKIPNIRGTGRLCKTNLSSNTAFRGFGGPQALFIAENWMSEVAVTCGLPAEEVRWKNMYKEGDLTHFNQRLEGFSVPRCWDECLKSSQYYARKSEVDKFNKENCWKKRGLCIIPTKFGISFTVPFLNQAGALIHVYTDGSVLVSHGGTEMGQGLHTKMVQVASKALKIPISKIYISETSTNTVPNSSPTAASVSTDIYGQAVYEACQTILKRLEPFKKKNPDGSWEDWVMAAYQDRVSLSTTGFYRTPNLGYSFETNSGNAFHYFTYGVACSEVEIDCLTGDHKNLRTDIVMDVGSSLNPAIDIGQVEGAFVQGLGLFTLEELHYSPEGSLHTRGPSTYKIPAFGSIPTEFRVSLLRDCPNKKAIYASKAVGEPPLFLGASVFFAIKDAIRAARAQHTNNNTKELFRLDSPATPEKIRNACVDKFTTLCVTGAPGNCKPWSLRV

How did the inhibition at 50 µM [1] turn out when `COc1cccc2c1C(=O)c1c(OC)cc(C[N+](C)(C)C)cc1C2=O` was run?
The inhibition at 50 µM was < 10%.

Which inhibition at 50 µM [1] does the source give for `COc1cccc2c1C(=O)c1c(OC)cc(C[N+](C)(C)c3ccccc3)cc1C2=O` here?
Its inhibition at 50 µM is < 10%.

How did the inhibition at 50 µM [1] turn out when `COc1cccc2c1C(=O)c1c(OC)cc(CO)cc1C2=O` was run?
The inhibition at 50 µM was 9.77%.

For `O=Cc1cc(O)c2c(c1)C(=O)c1cccc(O)c1C2=O`, which “inhibition (INH)” value [2] is on record?
Its value is “Active”.

And the inhibition at 50 µM [1]?
Its inhibition at 50 µM is 93.3%.

And the IC50 [3]?
The IC50 was 2.79 µM.

And the “inhibition (INH)” value ([3]; cattle, 0.1 h)?
The value was “Dose-dependent effect”.

Which inhibition at 50 µM [1] does the source give for `COc1cccc2c1C(=O)c1c(OC)cc(C=O)cc1C2=O` here?
Its inhibition at 50 µM is 36.5%.

For `COc1cccc2c1C(=O)c1c(OC)cc(/C=N/O)cc1C2=O`, which inhibition at 50 µM [1] is on record?
The inhibition at 50 µM was < 10%.

For `COc1cccc2c1C(=O)c1c(OC)cc(/C=N/N)cc1C2=O`, which inhibition at 50 µM [1] is on record?
The inhibition at 50 µM was < 10%.

With `COc1cccc2c1C(=O)c1c(OC)cc(/C=N/c3ccccc3)cc1C2=O` as the molecule, how does the inhibition at 50 µM [1] read?
The inhibition at 50 µM was 17.5%.

How did the inhibition at 50 µM [1] turn out when `CC(=O)OC[C@H]1OC(OC(C)=O)[C@H](/N=C/c2cc(O)c3c(c2)C(=O)c2cccc(O)c2C3=O)[C@H](OC(C)=O)[C@@H]1OC(C)=O` (stereo not given in full) was run?
Its inhibition at 50 µM is 93.4%.

And the IC50 [3]?
The IC50 was 8.43 µM.

`O=C1c2cccc(O)c2C(=O)c2c(O)cc(CCl)cc21` was tested. Which inhibition at 50 µM [1] did it give?
The inhibition at 50 µM was 18.4%.

`COc1cccc2c1C(=O)c1c(OC)cc(CCl)cc1C2=O` was tested. Which inhibition at 50 µM [1] did it give?
The inhibition at 50 µM was 14.3%.

Which inhibition at 50 µM [1] does the source give for `O=C1c2cccc(O)c2C(=O)c2c(O)cc(C[n+]3ccccc3)cc21` here?
The inhibition at 50 µM was < 10%.

What does the source list for `C[N+](C)(C)Cc1cc(O)c2c(c1)C(=O)c1cccc(O)c1C2=O`?
inhibition at 50 µM [1]: 68.8%; IC50 [3]: 18.7 µM

For `C[N+](C)(Cc1cc(O)c2c(c1)C(=O)c1cccc(O)c1C2=O)c1ccccc1`, which inhibition at 50 µM [1] is on record?
Its inhibition at 50 µM is < 10%.

`COc1cccc2c1C(=O)c1c(OC)cc(C[n+]3ccccc3)cc1C2=O` was tested. Which inhibition at 50 µM [1] did it give?
The inhibition at 50 µM was < 10%.

With `O=C1c2cccc(O)c2C(=O)c2c(O)cc(/C=N/c3ccccc3)cc21` as the molecule, how does the inhibition at 50 µM [1] read?
The inhibition at 50 µM was 94.5%.

What about the IC50 [3] of the same molecule?
The IC50 was 3.87 µM.

With `CC(=O)OC[C@H]1OC(OC(C)=O)[C@H](NC(=O)c2cc(O)c3c(c2)C(=O)c2cccc(O)c2C3=O)[C@H](OC(C)=O)[C@@H]1OC(C)=O` (stereo not given in full) as the molecule, how does the inhibition at 50 µM [1] read?
Its inhibition at 50 µM is 7.2%.

How did the inhibition at 50 µM [1] turn out when `O=C1c2cccc(O)c2C(=O)c2c(O)cc(CO)cc21` [ALOE-EMODIN] was run?
Its inhibition at 50 µM is 22.5%.

With `O=C(O)c1cc(O)c2c(c1)C(=O)c1cccc(O)c1C2=O` [RHEIN] as the molecule, how does the inhibition at 50 µM [1] read?
Its inhibition at 50 µM is 3.63%.
